Source: ChEMBL document CHEMBL4699564, “Hit-to-lead optimization and discovery of a potent, and orally bioavailable G protein coupled receptor kinase 2 (GRK2) inhibitor” (Bioorg Med Chem Lett, 2020)

What was measured:
Rhodopsin kinase GRK1 [1] = target: T1, Rhodopsin kinase GRK1 (Homo sapiens, UniProt Q15835); experiment: Binding affinity to GRK1 (unknown origin) by Thermofluor thermal shift assay
T1 sequence (Q15835 whole entry): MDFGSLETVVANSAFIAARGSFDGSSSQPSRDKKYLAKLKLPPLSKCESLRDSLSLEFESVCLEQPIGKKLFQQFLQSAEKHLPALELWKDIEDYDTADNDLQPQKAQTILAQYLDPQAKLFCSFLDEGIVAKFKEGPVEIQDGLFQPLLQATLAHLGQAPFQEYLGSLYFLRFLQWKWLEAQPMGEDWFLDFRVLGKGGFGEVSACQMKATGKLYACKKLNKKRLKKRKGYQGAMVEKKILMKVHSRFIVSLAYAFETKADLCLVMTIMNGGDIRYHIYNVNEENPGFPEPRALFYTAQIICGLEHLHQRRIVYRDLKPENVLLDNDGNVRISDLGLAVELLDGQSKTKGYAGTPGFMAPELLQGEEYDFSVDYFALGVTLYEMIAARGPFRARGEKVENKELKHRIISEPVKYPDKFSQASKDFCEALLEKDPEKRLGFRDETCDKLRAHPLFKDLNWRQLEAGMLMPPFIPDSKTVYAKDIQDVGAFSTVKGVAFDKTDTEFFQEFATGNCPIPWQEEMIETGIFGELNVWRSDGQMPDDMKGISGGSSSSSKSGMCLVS

[2] = target: T2, G protein-coupled receptor kinase 5 (Homo sapiens, UniProt P34947); experiment: Binding affinity to GRK5 (unknown origin) by Thermofluor thermal shift assay
T2 sequence (P34947 whole entry): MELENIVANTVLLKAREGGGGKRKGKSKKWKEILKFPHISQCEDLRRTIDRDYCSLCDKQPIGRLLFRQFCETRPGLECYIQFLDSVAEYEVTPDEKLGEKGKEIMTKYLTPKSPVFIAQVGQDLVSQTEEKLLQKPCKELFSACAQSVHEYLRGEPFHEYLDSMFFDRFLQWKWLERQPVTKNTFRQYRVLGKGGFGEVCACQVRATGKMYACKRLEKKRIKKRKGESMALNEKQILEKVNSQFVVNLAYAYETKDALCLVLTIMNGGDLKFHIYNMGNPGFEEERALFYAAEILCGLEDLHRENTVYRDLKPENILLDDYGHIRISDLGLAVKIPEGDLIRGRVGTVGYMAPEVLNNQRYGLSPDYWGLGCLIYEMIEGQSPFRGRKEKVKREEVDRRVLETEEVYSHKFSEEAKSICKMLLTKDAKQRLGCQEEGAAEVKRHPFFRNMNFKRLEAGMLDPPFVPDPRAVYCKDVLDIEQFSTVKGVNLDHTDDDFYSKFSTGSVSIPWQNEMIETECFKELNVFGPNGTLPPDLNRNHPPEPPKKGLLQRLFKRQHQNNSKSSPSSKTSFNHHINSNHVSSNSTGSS

[3] = target: Rho-associated protein kinase 1 (Homo sapiens, UniProt Q13464); experiment: Inhibition of human ROCK1
Chain of Rho-associated protein kinase 1 (Q13464 whole entry): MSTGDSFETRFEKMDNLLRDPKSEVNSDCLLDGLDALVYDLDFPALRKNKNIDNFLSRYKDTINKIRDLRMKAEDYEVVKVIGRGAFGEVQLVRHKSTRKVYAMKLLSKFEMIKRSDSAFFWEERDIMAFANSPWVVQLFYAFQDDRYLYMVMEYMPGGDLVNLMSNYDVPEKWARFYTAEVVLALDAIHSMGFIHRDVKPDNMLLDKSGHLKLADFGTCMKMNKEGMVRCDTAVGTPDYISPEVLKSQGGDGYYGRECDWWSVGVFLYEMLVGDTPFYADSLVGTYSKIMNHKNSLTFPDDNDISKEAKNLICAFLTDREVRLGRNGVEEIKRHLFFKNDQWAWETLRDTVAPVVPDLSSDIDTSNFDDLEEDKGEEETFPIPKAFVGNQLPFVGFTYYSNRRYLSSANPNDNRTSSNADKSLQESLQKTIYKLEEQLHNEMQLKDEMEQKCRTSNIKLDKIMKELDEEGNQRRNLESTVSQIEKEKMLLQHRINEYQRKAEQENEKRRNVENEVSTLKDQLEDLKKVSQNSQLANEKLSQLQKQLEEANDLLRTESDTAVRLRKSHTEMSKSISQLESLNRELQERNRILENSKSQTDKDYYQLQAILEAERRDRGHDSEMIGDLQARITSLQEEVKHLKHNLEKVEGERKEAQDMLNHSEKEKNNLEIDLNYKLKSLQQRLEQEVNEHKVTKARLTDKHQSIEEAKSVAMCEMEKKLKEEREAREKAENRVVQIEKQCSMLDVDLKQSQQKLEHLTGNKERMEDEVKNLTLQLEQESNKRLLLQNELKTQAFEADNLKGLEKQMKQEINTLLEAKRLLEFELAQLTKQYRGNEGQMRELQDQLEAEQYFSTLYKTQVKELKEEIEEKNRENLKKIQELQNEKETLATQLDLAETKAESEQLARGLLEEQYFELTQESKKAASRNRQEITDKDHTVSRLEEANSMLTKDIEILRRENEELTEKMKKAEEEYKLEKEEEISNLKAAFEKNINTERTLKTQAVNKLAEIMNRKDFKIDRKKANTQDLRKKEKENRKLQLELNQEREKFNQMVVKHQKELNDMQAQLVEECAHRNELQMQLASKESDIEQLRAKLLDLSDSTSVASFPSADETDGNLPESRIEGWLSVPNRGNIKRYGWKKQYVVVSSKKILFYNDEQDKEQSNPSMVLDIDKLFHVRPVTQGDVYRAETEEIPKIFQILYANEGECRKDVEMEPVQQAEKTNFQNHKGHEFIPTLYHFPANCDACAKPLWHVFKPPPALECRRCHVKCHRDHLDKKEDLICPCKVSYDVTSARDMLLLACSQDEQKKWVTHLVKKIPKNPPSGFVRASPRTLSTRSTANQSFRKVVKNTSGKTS

[4] = target: Protein kinase C beta type (Homo sapiens, UniProt P05771); experiment: Inhibition of human PKCbeta1
Chain of Protein kinase C beta type (P05771 whole entry): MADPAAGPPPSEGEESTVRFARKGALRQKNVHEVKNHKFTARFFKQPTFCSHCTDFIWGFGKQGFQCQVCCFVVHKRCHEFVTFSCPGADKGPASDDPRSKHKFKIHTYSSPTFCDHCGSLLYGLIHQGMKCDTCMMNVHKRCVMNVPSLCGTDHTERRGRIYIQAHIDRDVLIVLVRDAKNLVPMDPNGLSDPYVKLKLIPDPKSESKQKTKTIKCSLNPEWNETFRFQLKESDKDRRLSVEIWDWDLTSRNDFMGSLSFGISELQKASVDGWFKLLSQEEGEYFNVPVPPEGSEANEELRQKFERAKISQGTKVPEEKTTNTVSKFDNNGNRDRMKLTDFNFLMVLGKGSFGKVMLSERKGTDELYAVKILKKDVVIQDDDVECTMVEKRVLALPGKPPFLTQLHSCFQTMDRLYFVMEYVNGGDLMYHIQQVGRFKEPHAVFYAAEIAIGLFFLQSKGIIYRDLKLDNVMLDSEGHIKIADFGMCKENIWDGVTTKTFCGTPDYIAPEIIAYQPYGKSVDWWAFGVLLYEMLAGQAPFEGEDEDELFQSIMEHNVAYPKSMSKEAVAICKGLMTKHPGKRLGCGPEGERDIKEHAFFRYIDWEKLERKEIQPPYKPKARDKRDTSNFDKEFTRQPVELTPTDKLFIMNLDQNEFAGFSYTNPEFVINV

Rhodopsin kinase GRK7 = target: T3, Rhodopsin kinase GRK7 (Homo sapiens, UniProt Q8WTQ7); experiment: Inhibition of human GRK7
T3 sequence (Q8WTQ7 whole entry): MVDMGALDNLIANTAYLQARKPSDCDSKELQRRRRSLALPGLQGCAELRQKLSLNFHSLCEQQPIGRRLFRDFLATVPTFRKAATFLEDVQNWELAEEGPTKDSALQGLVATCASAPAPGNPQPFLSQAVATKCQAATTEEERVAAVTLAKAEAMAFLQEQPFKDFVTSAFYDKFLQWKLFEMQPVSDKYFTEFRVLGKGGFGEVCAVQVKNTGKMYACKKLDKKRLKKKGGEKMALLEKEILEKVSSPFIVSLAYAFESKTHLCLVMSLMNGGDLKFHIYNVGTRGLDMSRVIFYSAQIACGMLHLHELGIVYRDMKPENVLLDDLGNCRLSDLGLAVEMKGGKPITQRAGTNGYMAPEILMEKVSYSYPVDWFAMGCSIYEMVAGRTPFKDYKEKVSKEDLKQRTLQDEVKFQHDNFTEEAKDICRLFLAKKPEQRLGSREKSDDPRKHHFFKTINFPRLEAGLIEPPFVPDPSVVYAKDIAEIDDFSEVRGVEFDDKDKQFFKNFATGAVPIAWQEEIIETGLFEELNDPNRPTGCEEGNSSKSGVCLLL

[5] = target: RAC-alpha serine/threonine-protein kinase (Homo sapiens, UniProt P31749); experiment: Inhibition of human PKBalpha
[6] = Inhibition of protein kinase A (unknown origin); design: species or system Homo sapiens
[7] = target: Calcium/calmodulin-dependent protein kinase type II subunit beta (Homo sapiens, UniProt Q13554); experiment: Inhibition of human CaMK2beta
Chain of Calcium/calmodulin-dependent protein kinase type II subunit beta (Q13554 whole entry): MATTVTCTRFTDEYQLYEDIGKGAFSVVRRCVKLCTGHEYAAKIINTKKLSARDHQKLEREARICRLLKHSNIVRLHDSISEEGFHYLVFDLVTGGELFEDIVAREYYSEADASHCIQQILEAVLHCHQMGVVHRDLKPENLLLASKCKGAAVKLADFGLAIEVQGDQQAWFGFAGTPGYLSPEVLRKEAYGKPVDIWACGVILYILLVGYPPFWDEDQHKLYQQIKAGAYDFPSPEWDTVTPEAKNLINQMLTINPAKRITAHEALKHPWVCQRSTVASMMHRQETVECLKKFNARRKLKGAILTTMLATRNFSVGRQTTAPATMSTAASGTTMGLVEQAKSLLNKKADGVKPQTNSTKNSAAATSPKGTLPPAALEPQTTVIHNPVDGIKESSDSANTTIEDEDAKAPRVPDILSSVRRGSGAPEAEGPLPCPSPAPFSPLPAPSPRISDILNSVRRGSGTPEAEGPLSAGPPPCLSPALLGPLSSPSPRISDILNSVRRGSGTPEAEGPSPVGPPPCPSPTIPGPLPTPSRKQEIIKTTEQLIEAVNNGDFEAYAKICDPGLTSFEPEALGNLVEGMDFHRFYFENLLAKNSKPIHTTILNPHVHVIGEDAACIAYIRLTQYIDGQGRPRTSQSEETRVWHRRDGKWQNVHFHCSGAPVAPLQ

Rhodopsin kinase GRK1 [8] = target: T1, Rhodopsin kinase GRK1; experiment: Inhibition of human GRK1
[9] = target: Ribosomal protein S6 kinase alpha-1 (Homo sapiens, UniProt Q15418); experiment: Inhibition of RSK1 (unknown origin)
Chain of Ribosomal protein S6 kinase alpha-1 (Q15418 whole entry): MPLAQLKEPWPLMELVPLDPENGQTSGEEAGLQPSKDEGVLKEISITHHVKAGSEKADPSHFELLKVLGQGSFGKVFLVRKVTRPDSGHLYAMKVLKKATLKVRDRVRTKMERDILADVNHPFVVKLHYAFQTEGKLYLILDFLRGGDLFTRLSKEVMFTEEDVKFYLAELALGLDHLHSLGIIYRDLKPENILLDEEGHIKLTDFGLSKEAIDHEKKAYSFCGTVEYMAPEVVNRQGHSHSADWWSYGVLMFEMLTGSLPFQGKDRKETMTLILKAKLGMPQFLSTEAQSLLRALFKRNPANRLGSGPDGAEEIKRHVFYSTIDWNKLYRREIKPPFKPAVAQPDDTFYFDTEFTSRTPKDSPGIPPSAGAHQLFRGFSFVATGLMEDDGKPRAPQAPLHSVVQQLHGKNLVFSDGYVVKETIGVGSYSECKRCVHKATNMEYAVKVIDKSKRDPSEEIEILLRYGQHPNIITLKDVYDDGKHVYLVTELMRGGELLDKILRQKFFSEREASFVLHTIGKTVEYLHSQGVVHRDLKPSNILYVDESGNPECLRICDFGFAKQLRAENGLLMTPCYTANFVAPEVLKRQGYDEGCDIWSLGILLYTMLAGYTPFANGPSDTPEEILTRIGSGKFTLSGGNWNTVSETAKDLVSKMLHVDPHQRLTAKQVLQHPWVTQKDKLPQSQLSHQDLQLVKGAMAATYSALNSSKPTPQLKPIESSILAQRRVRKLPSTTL

[10] = target: T2, G protein-coupled receptor kinase 5; experiment: Inhibition of human GRK5
Aurora kinase A = target: T4, Aurora kinase A (Homo sapiens, UniProt O14965); experiment: Inhibition of human Aurora A
T4 sequence (O14965 whole entry): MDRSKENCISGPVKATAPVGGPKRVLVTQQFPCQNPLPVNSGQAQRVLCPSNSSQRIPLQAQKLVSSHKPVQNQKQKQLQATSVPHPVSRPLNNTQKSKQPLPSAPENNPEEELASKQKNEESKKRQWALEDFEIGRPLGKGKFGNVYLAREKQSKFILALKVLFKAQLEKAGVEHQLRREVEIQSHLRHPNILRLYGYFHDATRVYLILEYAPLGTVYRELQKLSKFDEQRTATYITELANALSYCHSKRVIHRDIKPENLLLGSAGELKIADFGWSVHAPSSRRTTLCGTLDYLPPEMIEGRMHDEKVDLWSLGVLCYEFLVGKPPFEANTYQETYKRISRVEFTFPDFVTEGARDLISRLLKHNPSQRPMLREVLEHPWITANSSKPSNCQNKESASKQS

[11] = target: G protein-coupled receptor kinase 6 (Homo sapiens, UniProt P43250); experiment: Inhibition of human GRK6
[12] = target: Protein kinase C alpha type (Homo sapiens, UniProt P17252); experiment: Inhibition of human PKCalpha
[13] = Apparent permeability across apical to basal side in MDCK-MDR1 cells; type: ADME, cell-based, Canis lupus familiaris; conditions: dog
[14] = Half life in C57BL mouse at 10 mg/kg, po administered as single dose; type: ADME, organism-based; conditions: in vivo
Procedure, shortened: (§1)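 C57BL mice given a single dose, 2 mg/kg i.v. or 10 mg/kg p.o., both formulated in 20% HPbCD. Plasma concentration–time profiles gave clearance, Vdss, terminal half-lives, Cmax, tmax, oral AUC and bioavailability.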

[15] = Tmax in C57BL mouse at 2 mg/kg, iv or 10 mg/kg, po administered as single dose; type: ADME, organism-based; conditions: in vivo; procedure, shortened: as §1
[16] = Half life in C57BL mouse at 2 mg/kg, iv administered as single dose; type: ADME, organism-based; conditions: in vivo; procedure, shortened: as §1
[17] = Cmax in C57BL mouse at 2 mg/kg, iv or 10 mg/kg, po administered as single dose; type: ADME, organism-based; design: dose 10 mg/kg; conditions: in vivo; procedure, shortened: as §1
[18] = Volume of distribution at steady state in C57BL mouse at 2 mg/kg, iv or 10 mg/kg, po administered as single dose; type: ADME, organism-based; conditions: in vivo, read-out: Vdss; procedure, shortened: as §1
[19] = Plasma clearance in C57BL mouse at 2 mg/kg, iv or 10 mg/kg, po administered as single dose; type: ADME, organism-based; procedure, shortened: as §1
[20] = Oral bioavailability in C57BL mouse at 10 mg/kg administered as single dose; type: ADME, organism-based; conditions: in vivo; procedure, shortened: as §1

## O=c1c2cc(-c3cn[nH]c3)ccc2ncn1Cc1ccccc1
Rhodopsin kinase GRK1 [1]
  Kd: 14.5 µM
[2]
  Kd: 34.3 µM

## O=c1c2cc(-c3ccncc3)ccc2ncn1Cc1ccccc1
Rhodopsin kinase GRK1 [1]
  Kd: > 83.3 µM
[2]
  Kd: > 83.3 µM

## COc1cccc(Cn2cnc3ccc(-c4cn[nH]c4)cc3c2=O)c1
[3]
  IC50: 0.246 µM
[4]
  IC50: 9.07 µM
Rhodopsin kinase GRK7
  IC50: 9.14 µM
[5]
  IC50: 1.45 µM
[6]
  IC50: 0.855 µM
[7]
  IC50: 3.85 µM
Rhodopsin kinase GRK1 [8]
  IC50: > 10 µM
[9]
  IC50: 0.483 µM
[10]
  IC50: 4.5 µM
Aurora kinase A
  IC50: 0.011 µM
[11]
  IC50: 3.27 µM
[12]
  IC50: > 10 µM
[13]
  Papp A→B: 20.6 ×10⁻⁶ cm/s

## COc1cccc(Cn2ncc3ccc(-c4cn[nH]c4)cc3c2=O)c1
[3]
  IC50: 1.27 µM
[4]
  IC50: > 10 µM
Rhodopsin kinase GRK7
  IC50: > 10 µM
[14]
  half-life: 2.41 h
[5]
  IC50: > 10 µM
[15]
  Tmax: 0.83 h
[6]
  IC50: 4.88 µM
[7]
  IC50: > 10 µM
Rhodopsin kinase GRK1 [8]
  IC50: > 10 µM
[9]
  IC50: 3.15 µM
[10]
  IC50: > 10 µM
Aurora kinase A
  IC50: 0.137 µM
[16]
  half-life: 1.01 h
[11]
  IC50: > 10 µM
[12]
  IC50: > 10 µM
[17]
  Cmax: 4.96 µM
[18]
  Vd: 2.01 L/kg
[19]
  clearance: 29.1 mL/min/kg
[20]
  bioavailability: 65.3%
[13]
  Papp A→B: 53.2 ×10⁻⁶ cm/s

## O=C(NCc1c(F)cccc1F)c1cccc(Cn2cnc3ccc(-c4cn[nH]c4)cc3c2=O)c1
[13]
  Papp A→B: 0.85 ×10⁻⁶ cm/s

## COc1cc(Cn2cnc3ccc(-c4cn[nH]c4)cc3c2=O)ccc1F
[13]
  Papp A→B: 10.1 ×10⁻⁶ cm/s

## O=c1c2cc(-c3cn[nH]c3)ccc2ncn1Cc1cccc(Oc2ccc(F)cc2)c1
[13]
  Papp A→B: 7.73 ×10⁻⁶ cm/s

## O=C(NCc1ccc(F)cc1)c1cccc(Cn2cnc3ccc(-c4cn[nH]c4)cc3c2=O)c1
[13]
  Papp A→B: 0.57 ×10⁻⁶ cm/s

## O=c1c2cc(-c3cncnc3)ccc2ncn1Cc1ccccc1
Rhodopsin kinase GRK1 [1]
  Kd: > 83.3 µM
[2]
  Kd: > 83.3 µM

## O=c1c2cc(-c3cn[nH]c3)ccc2ncn1Cc1cccc(OC(F)F)c1
[13]
  Papp A→B: 24.2 ×10⁻⁶ cm/s

## COc1cccc([C@@H](C)n2cnc3ccc(-c4cn[nH]c4)cc3c2=O)c1
[13]
  Papp A→B: 37.8 ×10⁻⁶ cm/s

## COc1ccc(Cn2cnc3ccc(-c4cn[nH]c4)cc3c2=O)cc1F
[13]
  Papp A→B: 12.3 ×10⁻⁶ cm/s

## O=C(Nc1ccc(F)cc1)c1cccc(Cn2cnc3ccc(-c4cn[nH]c4)cc3c2=O)c1
[13]
  Papp A→B: 0.44 ×10⁻⁶ cm/s

## O=c1c2ccc(-c3cn[nH]c3)cc2ncn1Cc1ccccc1
Rhodopsin kinase GRK1 [1]
  Kd: 47.6 µM
[2]
  Kd: > 83.3 µM

## O=C(NCc1c(F)cccc1F)c1ccc(Cn2cnc3ccc(-c4cn[nH]c4)cc3c2=O)cc1
[13]
  Papp A→B: 0.66 ×10⁻⁶ cm/s

## O=c1c2cc(-c3ccn[nH]3)ccc2ncn1Cc1ccccc1
Rhodopsin kinase GRK1 [1]
  Kd: > 83.3 µM
[2]
  Kd: > 83.3 µM

## CNCCC(c1cccc(OC)c1)n1cnc2ccc(-c3cn[nH]c3)cc2c1=O (racemic)
[13]
  Papp A→B: < 0.34 ×10⁻⁶ cm/s
